According to ChEMBL document CHEMBL2046388, “Synthesis and biological evaluation of novel anticancer bivalent colchicine-tubulizine hybrids” (Bioorg Med Chem, 2012):
The source made the active and inactive calls. The rule behind the calls is not given here.

How the values were obtained:
HBL-100 = experiment: Antiproliferative activity against human HBL100 after 72 hrs by MTT assay; type: functional, cell-based; conditions: HBL-100, 72 h
Ovis aries [1] = species on record: Ovis aries; experiment: Inhibition of sheep tubulin assembly assessed as half inhibitory molar ratio of compound to tubulin by DAPI fluorometric assay; design: unit not given here
Outline: (§1)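 Lamb brain tubulin (ammonium sulfate fractionation, ion-exchange chromatography; quantified at 275 nm) was polymerized at 37 °C, started by warming, with DAPI in 20 mM sodium phosphate, 1 mM EGTA, 10 mM MgCl2, 3.4 M glycerol, pH 6.5, with DMSO under 1%. DAPI fluorescence was followed over time, and % inhibition was plotted against the ligand:tubulin molar ratio. Run in triplicate.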

[2] = Lipophilicity, log D of the compound; type: physicochemical; conditions: octanol/water
Ovis aries [3] = species on record: Ovis aries; experiment: Inhibition of sheep tubulin polymerization at 1 to 30 uM by DAPI fluorometric assay; outline: as §1

Row | Structure (SMILES) | IC50 (HBL-100) [nM] | INH (Ovis aries [1]) | logD [2] | inhibition (Ovis aries [3])
1 | COc1ccc(CNc2nc(NCCO)nc(NCc3ccc(OC)cc3)n2)cc1 | 3140 | 0.34 |  | 
2 | COc1ccc(CNc2nc(NCCOC(=O)CCCc3cn(CCCCCC(=O)N[C@H]4CCc5cc(OC)c(OC)c(OC)c5-c5ccc(OC)c(=O)cc54)nn3)nc(NCc3ccc(OC)cc3)n2)cc1 | 1860 | 0.48 | 6.367 | 
3 | COc1ccc(CNc2nc(NCCOC(=O)CCCCCCCCc3cn(CCC(=O)N[C@H]4CCc5cc(OC)c(OC)c(OC)c5-c5ccc(OC)c(=O)cc54)nn3)nc(NCc3ccc(OC)cc3)n2)cc1 | 687 | 0.71 | 7.612 | Active
4 | COc1ccc(CNc2nc(NCc3ccc(OC)cc3)nc(NCc3cn(CCCCCCCCCC(=O)N[C@H]4CCc5cc(OC)c(OC)c(OC)c5-c5ccc(OC)c(=O)cc54)nn3)n2)cc1 | 699 | 0.99 | 8.465 | 
5 | COc1ccc(CNc2nc(NCCOC(=O)CCCCc3cn(CCC(=O)N[C@H]4CCc5cc(OC)c(OC)c(OC)c5-c5ccc(OC)c(=O)cc54)nn3)nc(NCc3ccc(OC)cc3)n2)cc1 | 1620 | 0.41 | 5.591 | 
6 | COc1ccc(CNc2nc(NCCOC(=O)CCc3cn(CCC(=O)N[C@H]4CCc5cc(OC)c(OC)c(OC)c5-c5ccc(OC)c(=O)cc54)nn3)nc(NCc3ccc(OC)cc3)n2)cc1 | 2590 | 0.48 | 4.815 | 
7 | COc1ccc(CNc2nc(NCCOC(=O)CCCCCCCCCCCCCCCc3cn(CCCCCC(=O)N[C@H]4CCc5cc(OC)c(OC)c(OC)c5-c5ccc(OC)c(=O)cc54)nn3)nc(NCc3ccc(OC)cc3)n2)cc1 | 599 | 2.75 | 9.814 | 
8 | COc1ccc(CNc2nc(NCCOC(=O)CCCc3cn(CCCCCCCCCC(=O)N[C@H]4CCc5cc(OC)c(OC)c(OC)c5-c5ccc(OC)c(=O)cc54)nn3)nc(NCc3ccc(OC)cc3)n2)cc1 | 1010 | 3.4 | 8.738 | 
9 | COc1ccc(CNc2nc(NCCOC(=O)COCCOCCOCCOCCOCCOCCOCCOCCOCCOCCOCC(=O)N[C@H]3CCc4cc(OC)c(OC)c(OC)c4-c4ccc(OC)c(=O)cc43)nc(NCc3ccc(OC)cc3)n2)cc1 | 2930 | 3.44 | 2.568 | 
